Laboratory results taken from ChEMBL document CHEMBL4422648, “Synthesis, biological evaluation and mode of action studies of novel amidinourea inhibitors of hepatitis C virus (HCV)” (Bioorg Med Chem Lett, 2019).
pIC50: −log10 of the molar value. Calls of active or inactive are those of the source. No cut-off for these calls is given here.

Experiments:
Hepatitis C virus [1] = test: Antiviral activity against HCV pseudo-particle infected in human HuH7 cells assessed as inhibition of HCV pseudo particles entry at 10 uM preincubated for 1 hr followed by viral infection and measured after 72 hrs by bright-glo luciferase reporter gene assay; type: functional, organism-based; conditions: Hepacivirus hominis
How it was run: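 Huh7 cells were pretreated with 10 µM compound for 1 h. They were then infected with HCV pseudo-particles for 3 h in the compound's presence. Entry was detected 72 h post infection; bafilomycin served as the positive control.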

Hepatitis C virus [2] = test: Antiviral activity against HCV sub-genomic replicon infected in human Huh7 cells at 10 uM added immediately with viral infection and measured after 24 hrs by bright-glo luciferase reporter gene assay relative to control; type: functional
How it was run: (§1)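 Huh7 cells were electroporated with HCV subgenomic replicon RNA. Compound at 10 µM was added either immediately at seeding or after 24 h to let replication establish. Luciferase was measured after 24 h of treatment.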

Huh-7 = test: Cytotoxicity against human HuH7 cells at 10 uM after 24 hrs by WST-1 assay; type: cell-based; conditions: huh-7, 24 h
How it was run: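 Huh7 cells were incubated 24 h with 10 µM of each compound before cell viability was assessed.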

Hepatitis C virus [3] = test: Antiviral activity against HCV sub-genomic replicon infected in human Huh7 cells at 10 uM added 24 hrs after viral infection and measured after 24 hrs by bright-glo luciferase reporter gene assay relative to control; type: functional, Hepacivirus hominis; how it was run: as §1
Hepatitis C virus [4] = test: Antiviral activity against HCV replicon infected in human Huh7-J17 cells after 24 hrs by bright-glo luciferase reporter gene assay relative to control; type: functional, Hepacivirus hominis
Hepatitis C virus [5] = test: Antiviral activity against HCV sub-genomic replicon infected in human Huh7 cells after 2 to 24 hrs by bright-glo luciferase reporter gene assay; type: functional, organism-based; conditions: Hepacivirus hominis
How it was run: (§2)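 Time course: Huh7 cells were transfected with HCV replicon RNA (wild-type subgenomic or replication-defective GND) and seeded in the presence of compound. Replication/translation signal was read at 2, 4, 8 and 24 h post transfection and compared with untreated cells at each time point.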

Hepatitis C virus [6] = test: Antiviral activity against HCV replicon infected in human Huh7 cells after 8 to 24 hrs by Western blot analysis; conditions: Hepacivirus hominis
Hepatitis C virus [7] = test: Antiviral activity against HCV sub-genomic replicon infected in human Huh7-J20 cells after 24 hrs by bright-glo luciferase reporter gene assay; type: functional, organism-based
How it was run: (§3)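 Subgenomic replicon RNA was electroporated into cells, which were exposed for 24 h to a dose range from 30 µM in 1:3 dilutions. Replication was read by luciferase, with cell viability measured alongside.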

Hepatitis C virus [8] = test: Antiviral activity against HCV replicon infected in human Huh7 cells assessed as reduction in NS5A level after 8 to 24 hrs by Western blot analysis; type: functional, organism-based; conditions: Hepacivirus hominis
How it was run: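 After transfection with HCV replicon RNA, Huh7 cells were treated immediately for 8 or 24 h. Lysates were probed by western blot for NS5A and for unprocessed polyprotein.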

[9] = Cytotoxicity against human Huh7-J20 cells infected with HCV JFH-1 after 72 hrs by WST-1 assay; type: cell-based
How it was run: (§4)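 HCVcc (JFH-1 clone) inoculated onto Huh7-J20 cells for 3 h. Infected cells were then exposed for 72 h to a dose range starting at 30 µM with 1:3 serial dilutions. Viral replication was read after harvest, and cell viability was measured in parallel.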

Hepatitis C virus [10] = test: Antiviral activity against HCV replication defective replicon infected in human Huh7 cells after 2 to 8 hrs by bright-glo luciferase reporter gene assay; type: functional, organism-based; conditions: Hepacivirus hominis; how it was run: as §2
[11] = test system: Internal ribosome entry site (IRES); test: Inhibition of HCV IRES transfected in human Huh7 cells assessed as inhibition of IRES-mediated translation after 24 hrs by dual luciferase reporter gene assay relative to control; type: cell-based; conditions: Hepacivirus hominis; dose or concentration not given here
How it was run: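 Huh7 cells were co-transfected with a plasmid for firefly luciferase driven by the HCV IRES and a plasmid for Renilla luciferase under the TK promoter, used to normalise transfection efficiency. Cells were exposed to compound for 24 h, then assayed by dual luciferase.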

Hepatitis C virus [12] = test: Antiviral activity against HCV JFH-1 infected in human Huh7-J20 cells after 72 hrs by SEAP based assay; type: functional, organism-based, Hepacivirus hominis; conditions: JFH-1, Huh7-J20, 72 h; how it was run: as §4
[13] = Cytotoxicity against human Huh7-J20 cells infected with HCV sub-genomic replicon assessed as reduction in cell viability up to 30 uM after 24 hrs by WST-1 assay; type: cell-based; how it was run: as §3

| SMILES | Activity (Hepatitis C virus [1]) | Activity (Hepatitis C virus [2]; Hepacivirus hominis) | Activity (Huh-7) | further results |
| --- | --- | --- | --- | --- |
| C#CCNC(=N)NCCCCCCNCCCCCCNC(=N)NCC#C | inactive | inactive | Non-Toxic | – |
| N=C(NCCCCCCCCNC(=N)NCc1ccccc1)NCc1ccccc1 | inactive | inactive | Non-Toxic | – |
| C=CCNC(=O)NC(=N)NCCCCNC(=N)NC(=O)NCC=C | inactive | inactive | Non-Toxic | – |
| C=CCNC(=N)NCCCCCCNCCCCCCNC(=N)NCC=C | inactive | inactive | Non-Toxic | – |
| C=CCNC(=O)NC(=N)NCCCCNC(=O)c1ccccc1 | inactive | inactive | Non-Toxic | – |
| C=CCNC(=O)NC(=N)NCCCCN | inactive | inactive | Non-Toxic | – |
| CO/C1=C\C(C)=C\[C@@H](C)[C@@H](O)[C@@H](C)C/C(C)=C/C=C/[C@H](OC)[C@@H]([C@@H](C)[C@@H](O)[C@H](C)[C@@]2(O)C[C@@H](O)[C@H](C)[C@@H](C(C)C)O2)OC1=O | Active | – | – | – |
| C=CCNC(=N)NCCCCCCCCNC(=N)NCC=C | inactive | inactive | Non-Toxic | – |
| C=CCNC(=O)NC(=N)NCCCN(C)CCCCN(C)CCCNC(=N)NC(=O)NCC=C | inactive | inactive | Non-Toxic | – |
| C=CCNC(=O)NC(=N)NCCCCNCCCNC(=N)NC(=O)NCC=C | inactive | inactive | Non-Toxic | – |
| C=CCNC(=O)NC(=N)NCCCNCCCCNCCCNC(=N)NC(=O)NCC=C | inactive | – | Non-Toxic | Activity (Hepatitis C virus [3]): 45%; Activity (Hepatitis C virus [4]): 45%; Activity (Hepatitis C virus [5]): Active; Activity (Hepatitis C virus [6]): Active; Activity (Hepatitis C virus [2]): 90%; Activity (Hepatitis C virus [7]; Hepacivirus hominis): Dose-dependent effect; pIC50 (Hepatitis C virus [7]; Huh7-J20, 24 h): 5.58; Activity (Hepatitis C virus [8]): Active; CC50 at 72 h [9]: 81.1 µM; Activity (Hepatitis C virus [10]): Active; inhibition [11]: 40%; pIC50 (Hepatitis C virus [12]): 4.91; Activity [13]: Non-Toxic |
